Hits are enriched below; roughly 6.4% of the tested compounds scored in any of these assays.
E coli WT exp: blocks growth of wild type E. coli BW25113; 98,000 compounds, 0.15% hits; OD600 absorbance; AID 710; growth inhibition, % at 100 µM;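 active = growth inhibition above about 50% at one test dose, limit read from the data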;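 also: growth measured after 20 h incubation at 37 °C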
Jurkat viability: cytotoxic compounds reducing Jurkat cell viability; Jurkat E6.1 viability, ATP luminescence, 48 h; inhibition, % at 4 µM; 56,000 compounds, 1.2% hits; AID 463;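 active = inhibition above the mean inhibition of all tested compounds plus 3 SD, cut at about 28% in these data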
Fibroblast inh: blocks proliferation of human lung fibroblasts; LL 47 human lung fibroblast viability, ATP luminescence; stronger effect = lower value; viability, % at 10 µM; 85,000 compounds, 1.1% hits;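 active = viability at or below 50% in the single dose screen; inactive = viability above 50%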;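 also: compound exposure lasted 72 h before the ATP readout; 100% = median luminescence of untreated cell-only wells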
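Benchmarks: Cell-only wells, no compound | Test system: LL 47 human lung fibroblasts, passage 12 or lower | Input: 1,150 cells/well | Measured by: CellTiter-Glo luminescence measuring cellular ATP | Medium: IMEM, 15% FBS supplement | Schedule: Overnight attachment after seeding, then 72 h compound exposure at 37 °C | Doses: Compound addition at 0.1% DMSO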
H69AR inhibit: blocks growth of human H69AR lung tumor cells; H69AR lung tumor viability, ATP luminescence, 72 h; stronger effect = lower value; viability, % at 10 µM; 85,000 compounds, 6% hits; AID 598;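 active = viability at or below 40%; inactive = viability above 40%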;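 also: multidrug resistant small cell line overexpressing MRP-1 efflux transporter; 100% = mean luminescence of untreated control wells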
Ecoli tolC: E. coli tolC mutant growth inhibition; E. coli BW25113 tolC mutant growth, OD615; growth inhibition, % at 10 µM (by protocol); 65,000 compounds, 2.2% hits;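 active = growth inhibition at or above a cutoff equal to the mean over every tested compound plus 3 SD, cut at about 60% in these data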;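 also: growth measured after 20 h incubation at 37 °C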
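Assay system: tolC-deleted E. coli BW25113. Medium: kanamycin-containing LB broth (50 µg/mL). Dosing: 10 µM final, single dose. Timing: bacterial growth with compound for 20 h at 37 °C. Detection: A615 absorbance measurement. Read-out basis: growth inhibition in percent.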
HUVEC inhibit: blocks proliferation of human endothelial cells | viability, % at 10 µM (by protocol) | HUVEC proliferation, CellTiter-Glo luminescence, 72 h; stronger effect = lower value | 86,000 compounds, 1.1% hits;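 active = viability at or below 30%; inactive = viability above 30%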;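 also: 100% = median luminescence of DMSO-only cell control wells on each plate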
The depositor's hits bear a star.

How did CC1CC(C)(C)N(C(=O)CSc2ccc(-c3ccc(F)cc3)nn2)c2ccccc21 (stereo not drawn) do in these assays?
E coli WT exp: -5

How did COc1ccc2[nH]c(=O)c(CN(Cc3cccs3)Cc3nnnn3Cc3ccccc3)cc2c1 do in these assays?
E coli WT exp: 7; Fibroblast inh: 97; H69AR inhibit: 33*; HUVEC inhibit: 83

Results for CCOC(=O)C1CCCN(C(=O)c2cc(Nc3ccc(OC)cc3)nc3ccccc23)C1 (stereo not drawn) ?
E coli WT exp: 0; Fibroblast inh: 101; H69AR inhibit: 77; HUVEC inhibit: 91

How did Cc1cccc(-c2nnc(NC(=O)c3ccc(Cl)cc3)o2)c1 do in these assays?
E coli WT exp: 30; Jurkat viability: -6; Fibroblast inh: 106; H69AR inhibit: 25*; Ecoli tolC: 100*; HUVEC inhibit: 3.2*

What do the screens show for `O=C(c1n[nH]c2c1CCCC2)n1ccnc1`?
E coli WT exp: 3; Jurkat viability: -7; Fibroblast inh: 93; H69AR inhibit: 89; Ecoli tolC: -15; HUVEC inhibit: 101

What do the screens show for `CC(Sc1nnc(-c2cccs2)n1-c1ccccc1)C(=O)NCc1ccc2c(c1)OCO2` (stereo not drawn)?
E coli WT exp: -8; Fibroblast inh: 103; H69AR inhibit: 39*; HUVEC inhibit: 102

How did CC(C)(C)n1nnnc1C(c1cccs1)N(Cc1ccc(Cl)cc1)CC1CCCO1 (stereo not drawn) do in these assays?
E coli WT exp: -8; Fibroblast inh: 85; H69AR inhibit: 57; HUVEC inhibit: 83

Results for CCOC(=O)Cc1nnc2c(Nc3ccc(Cl)cc3)nc3nonc3n12 ?
E coli WT exp: 11; Jurkat viability: 7; Fibroblast inh: 71; H69AR inhibit: 14*; Ecoli tolC: 100*; HUVEC inhibit: 38

How did CN(C)c1ccc(-c2nnn(CC(=O)N3c4ccccc4CCc4ccccc43)n2)cc1 do in these assays?
E coli WT exp: -11; Jurkat viability: 13; Fibroblast inh: 99; H69AR inhibit: 39*; Ecoli tolC: 17; HUVEC inhibit: 94

How did O=C(O)C1CC=CCC1C(=O)NCCc1cccc(Cl)c1 (stereo not drawn) do in these assays?
E coli WT exp: -2; Fibroblast inh: 101; H69AR inhibit: 96; HUVEC inhibit: 90

Results for O=C(NCc1cccnc1)c1ccc(COc2ccccc2Br)o1 ?
E coli WT exp: 9; Jurkat viability: 1; Fibroblast inh: 92; H69AR inhibit: 72; Ecoli tolC: 16; HUVEC inhibit: 63

Results for Cc1nnc2sc(-c3ccc(NC(=O)c4ccc(-c5ccc(Br)cc5)o4)cc3)nn12 ?
Jurkat viability: 0; Fibroblast inh: 67; H69AR inhibit: 21*; Ecoli tolC: 21; HUVEC inhibit: 72

Results for Cc1ccc(/C(N)=N/OC(=O)c2ccco2)cc1 ?
Fibroblast inh: 99; H69AR inhibit: 76; HUVEC inhibit: 84

What do the screens show for `Cc1onc(-c2ccccc2)c1C(=O)Nc1nnc(N(C)Cc2ccccc2)s1`?
E coli WT exp: -11; Jurkat viability: 9; Fibroblast inh: 91; H69AR inhibit: 92; Ecoli tolC: 61*; HUVEC inhibit: 100

How did Cc1occc1C(=O)NNC(=O)Cc1ccccc1 do in these assays?
E coli WT exp: 12

What do the screens show for `CCC(C)(C)n1nnnc1CN(Cc1ccc(Cl)cc1)Cc1ccco1`?
E coli WT exp: 3; Jurkat viability: -2; Fibroblast inh: 87; H69AR inhibit: 70; Ecoli tolC: 81*; HUVEC inhibit: 86

How did COc1cccc(-c2nnc(NC(=O)c3ccccc3Br)o2)c1 do in these assays?
Jurkat viability: -2; Fibroblast inh: 93; H69AR inhibit: 34*; Ecoli tolC: 72*; HUVEC inhibit: 78

What do the screens show for `CC(C)(C)C1CCC2(CC1)C(C#N)=C(SCC(=O)NC1CCCCC1)NC(=O)C2C#N` (stereo not drawn)?
E coli WT exp: 2; Jurkat viability: 5; Fibroblast inh: 82; H69AR inhibit: 9.6*; Ecoli tolC: 75*; HUVEC inhibit: 44

What do the screens show for `Cc1c(Cc2ccc3c(c2)OCO3)sc(NC(=O)C(C)(C)C)c1C#N`?
E coli WT exp: 2; Fibroblast inh: 84; H69AR inhibit: 38*; HUVEC inhibit: 85

From PubChem BioAssay
